Source: ChEMBL document CHEMBL1127395, “Synthesis and antimicrobial activity of novel 3-[(aminopyrimidiniumyl)thio]methyl cephalosporins” (1994)
In brackets after ≈: the same amount, converted by molar mass.

tested on: Escherichia coli; assay: In vitro minimum inhibitory concentration for Escherichia coli (ATCC-10536) by agar dilution method; assay type: functional; conditions: Escherichia coli; read-out: MIC
In short: (§1)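 Two-fold serial dilutions of each compound dispersed in Mueller-Hinton agar; plates spot-inoculated with 2 μL of standard test strain at 10^7 CFU/mL, incubated 37 °C for 20 h; MIC read as lowest concentration inhibiting growth.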

MIC [µg/mL] | SMILES
0.13 (≈ 0.195 µM) | CCCC[n+]1c(N)cc(N)nc1SCC1=C(C(=O)[O-])N2C(=O)C(NC(=O)/C(=N\OC(C)(C)C(=O)O)c3cnc(N)s3)C2SC1 (stereo not drawn)
0.13 (≈ 0.192 µM) | CN(C)c1cc2n(C)cc[n+]2c(SCC2=C(C(=O)[O-])N3C(=O)C(NC(=O)/C(=N\OC(C)(C)C(=O)O)c4cnc(N)s4)C3SC2)n1 (stereo not drawn)
0.25 (≈ 0.347 µM) | CC(C)(O/N=C(\C(=O)NC1C(=O)N2C(C(=O)[O-])=C(CSc3nc(N)cc(N)[n+]3-c3ccc(Cl)cc3)CSC12)c1cnc(N)s1)C(=O)O (stereo not drawn)
0.25 (≈ 0.358 µM) | C[n+]1cc(Cc2ccccc2)c(N)nc1SCC1=C(C(=O)[O-])N2C(=O)C(NC(=O)/C(=N\OC(C)(C)C(=O)O)c3cnc(N)s3)C2SC1 (stereo not drawn)

tested on: Serratia marcescens; assay: In vitro minimum inhibitory concentration for Serratia marcescens (ATCC-27117) by agar dilution method; assay type: functional; conditions: Serratia marcescens; read-out: MIC; in short: as §1

MIC [µg/mL] | SMILES
0.5 (≈ 0.751 µM) | CCCC[n+]1c(N)cc(N)nc1SCC1=C(C(=O)[O-])N2C(=O)C(NC(=O)/C(=N\OC(C)(C)C(=O)O)c3cnc(N)s3)C2SC1 (stereo not drawn)
0.5 (≈ 0.74 µM) | CN(C)c1cc2n(C)cc[n+]2c(SCC2=C(C(=O)[O-])N3C(=O)C(NC(=O)/C(=N\OC(C)(C)C(=O)O)c4cnc(N)s4)C3SC2)n1 (stereo not drawn)
1 (≈ 1.39 µM) | CC(C)(O/N=C(\C(=O)NC1C(=O)N2C(C(=O)[O-])=C(CSc3nc(N)cc(N)[n+]3-c3ccc(Cl)cc3)CSC12)c1cnc(N)s1)C(=O)O (stereo not drawn)
0.5 (≈ 0.716 µM) | C[n+]1cc(Cc2ccccc2)c(N)nc1SCC1=C(C(=O)[O-])N2C(=O)C(NC(=O)/C(=N\OC(C)(C)C(=O)O)c3cnc(N)s3)C2SC1 (stereo not drawn)

tested on: Klebsiella pneumoniae; assay: In vitro minimum inhibitory concentration for Klebsiella pneumoniae (ATCC-10031) by agar dilution method; assay type: functional; conditions: Klebsiella pneumoniae; read-out: MIC

MIC [µg/mL] | SMILES
0.06 (≈ 0.0901 µM) | CCCC[n+]1c(N)cc(N)nc1SCC1=C(C(=O)[O-])N2C(=O)C(NC(=O)/C(=N\OC(C)(C)C(=O)O)c3cnc(N)s3)C2SC1 (stereo not drawn)
0.13 (≈ 0.192 µM) | CN(C)c1cc2n(C)cc[n+]2c(SCC2=C(C(=O)[O-])N3C(=O)C(NC(=O)/C(=N\OC(C)(C)C(=O)O)c4cnc(N)s4)C3SC2)n1 (stereo not drawn)
0.13 (≈ 0.181 µM) | CC(C)(O/N=C(\C(=O)NC1C(=O)N2C(C(=O)[O-])=C(CSc3nc(N)cc(N)[n+]3-c3ccc(Cl)cc3)CSC12)c1cnc(N)s1)C(=O)O (stereo not drawn)
0.06 (≈ 0.0859 µM) | C[n+]1cc(Cc2ccccc2)c(N)nc1SCC1=C(C(=O)[O-])N2C(=O)C(NC(=O)/C(=N\OC(C)(C)C(=O)O)c3cnc(N)s3)C2SC1 (stereo not drawn)

tested on: Citrobacter freundii; assay: In vitro minimum inhibitory concentration for Citrobacter freundii (ATCC-8090) by agar dilution method; assay type: functional; conditions: Citrobacter freundii; read-out: MIC; in short: as §1

MIC [µg/mL] | SMILES
0.13 (≈ 0.195 µM) | CCCC[n+]1c(N)cc(N)nc1SCC1=C(C(=O)[O-])N2C(=O)C(NC(=O)/C(=N\OC(C)(C)C(=O)O)c3cnc(N)s3)C2SC1 (stereo not drawn)
0.25 (≈ 0.37 µM) | CN(C)c1cc2n(C)cc[n+]2c(SCC2=C(C(=O)[O-])N3C(=O)C(NC(=O)/C(=N\OC(C)(C)C(=O)O)c4cnc(N)s4)C3SC2)n1 (stereo not drawn)
0.25 (≈ 0.347 µM) | CC(C)(O/N=C(\C(=O)NC1C(=O)N2C(C(=O)[O-])=C(CSc3nc(N)cc(N)[n+]3-c3ccc(Cl)cc3)CSC12)c1cnc(N)s1)C(=O)O (stereo not drawn)
0.06 (≈ 0.0859 µM) | C[n+]1cc(Cc2ccccc2)c(N)nc1SCC1=C(C(=O)[O-])N2C(=O)C(NC(=O)/C(=N\OC(C)(C)C(=O)O)c3cnc(N)s3)C2SC1 (stereo not drawn)

tested on: Proteus vulgaris; assay: In vitro minimum inhibitory concentration for Proteus vulgaris (ATCC-6059) by agar dilution method; assay type: functional; conditions: Proteus vulgaris; read-out: MIC; in short: as §1

MIC [µg/mL] | SMILES
0.25 (≈ 0.375 µM) | CCCC[n+]1c(N)cc(N)nc1SCC1=C(C(=O)[O-])N2C(=O)C(NC(=O)/C(=N\OC(C)(C)C(=O)O)c3cnc(N)s3)C2SC1 (stereo not drawn)
0.25 (≈ 0.37 µM) | CN(C)c1cc2n(C)cc[n+]2c(SCC2=C(C(=O)[O-])N3C(=O)C(NC(=O)/C(=N\OC(C)(C)C(=O)O)c4cnc(N)s4)C3SC2)n1 (stereo not drawn)
0.25 (≈ 0.347 µM) | CC(C)(O/N=C(\C(=O)NC1C(=O)N2C(C(=O)[O-])=C(CSc3nc(N)cc(N)[n+]3-c3ccc(Cl)cc3)CSC12)c1cnc(N)s1)C(=O)O (stereo not drawn)
0.5 (≈ 0.716 µM) | C[n+]1cc(Cc2ccccc2)c(N)nc1SCC1=C(C(=O)[O-])N2C(=O)C(NC(=O)/C(=N\OC(C)(C)C(=O)O)c3cnc(N)s3)C2SC1 (stereo not drawn)

tested on: Salmonella typhimurium; assay: In vitro minimum inhibitory concentration for Salmonella Typhimurium (ATCC-14028) by agar dilution method; assay type: functional, Salmonella enterica subsp. enterica serovar Typhimurium; conditions: Salmonella enterica; read-out: MIC; in short: as §1

MIC [µg/mL] | SMILES
0.5 (≈ 0.751 µM) | CCCC[n+]1c(N)cc(N)nc1SCC1=C(C(=O)[O-])N2C(=O)C(NC(=O)/C(=N\OC(C)(C)C(=O)O)c3cnc(N)s3)C2SC1 (stereo not drawn)
0.5 (≈ 0.74 µM) | CN(C)c1cc2n(C)cc[n+]2c(SCC2=C(C(=O)[O-])N3C(=O)C(NC(=O)/C(=N\OC(C)(C)C(=O)O)c4cnc(N)s4)C3SC2)n1 (stereo not drawn)
0.5 (≈ 0.694 µM) | CC(C)(O/N=C(\C(=O)NC1C(=O)N2C(C(=O)[O-])=C(CSc3nc(N)cc(N)[n+]3-c3ccc(Cl)cc3)CSC12)c1cnc(N)s1)C(=O)O (stereo not drawn)
0.5 (≈ 0.716 µM) | C[n+]1cc(Cc2ccccc2)c(N)nc1SCC1=C(C(=O)[O-])N2C(=O)C(NC(=O)/C(=N\OC(C)(C)C(=O)O)c3cnc(N)s3)C2SC1 (stereo not drawn)

tested on: Pseudomonas aeruginosa; assay: In vitro minimum inhibitory concentration for Pseudomonas aeruginosa (ATCC-27853) by agar dilution method; assay type: functional; conditions: Pseudomonas aeruginosa; read-out: MIC; in short: as §1

MIC [µg/mL] | SMILES
4 (≈ 6.01 µM) | CCCC[n+]1c(N)cc(N)nc1SCC1=C(C(=O)[O-])N2C(=O)C(NC(=O)/C(=N\OC(C)(C)C(=O)O)c3cnc(N)s3)C2SC1 (stereo not drawn)
4 (≈ 5.92 µM) | CN(C)c1cc2n(C)cc[n+]2c(SCC2=C(C(=O)[O-])N3C(=O)C(NC(=O)/C(=N\OC(C)(C)C(=O)O)c4cnc(N)s4)C3SC2)n1 (stereo not drawn)
2 (≈ 2.78 µM) | CC(C)(O/N=C(\C(=O)NC1C(=O)N2C(C(=O)[O-])=C(CSc3nc(N)cc(N)[n+]3-c3ccc(Cl)cc3)CSC12)c1cnc(N)s1)C(=O)O (stereo not drawn)
8 (≈ 11.4 µM) | C[n+]1cc(Cc2ccccc2)c(N)nc1SCC1=C(C(=O)[O-])N2C(=O)C(NC(=O)/C(=N\OC(C)(C)C(=O)O)c3cnc(N)s3)C2SC1 (stereo not drawn)

tested on: Staphylococcus epidermidis; assay: In vitro minimum inhibitory concentration for Staphylococcus epidermidis (ATCC-12228) by agar dilution method; assay type: functional; conditions: Staphylococcus epidermidis; read-out: MIC; in short: as §1

MIC [µg/mL] | SMILES
1 (≈ 1.5 µM) | CCCC[n+]1c(N)cc(N)nc1SCC1=C(C(=O)[O-])N2C(=O)C(NC(=O)/C(=N\OC(C)(C)C(=O)O)c3cnc(N)s3)C2SC1 (stereo not drawn)
1 (≈ 1.48 µM) | CN(C)c1cc2n(C)cc[n+]2c(SCC2=C(C(=O)[O-])N3C(=O)C(NC(=O)/C(=N\OC(C)(C)C(=O)O)c4cnc(N)s4)C3SC2)n1 (stereo not drawn)
2 (≈ 2.78 µM) | CC(C)(O/N=C(\C(=O)NC1C(=O)N2C(C(=O)[O-])=C(CSc3nc(N)cc(N)[n+]3-c3ccc(Cl)cc3)CSC12)c1cnc(N)s1)C(=O)O (stereo not drawn)
2 (≈ 2.86 µM) | C[n+]1cc(Cc2ccccc2)c(N)nc1SCC1=C(C(=O)[O-])N2C(=O)C(NC(=O)/C(=N\OC(C)(C)C(=O)O)c3cnc(N)s3)C2SC1 (stereo not drawn)

tested on: Enterobacter cloacae; assay: In vitro minimum inhibitory concentration for Enterobacter cloacae (ATCC-27508) by agar dilution method; assay type: functional; conditions: Enterobacter cloacae; read-out: MIC; in short: as §1

MIC [µg/mL] | SMILES
0.03 (≈ 0.0451 µM) | CCCC[n+]1c(N)cc(N)nc1SCC1=C(C(=O)[O-])N2C(=O)C(NC(=O)/C(=N\OC(C)(C)C(=O)O)c3cnc(N)s3)C2SC1 (stereo not drawn)
0.06 (≈ 0.0888 µM) | CN(C)c1cc2n(C)cc[n+]2c(SCC2=C(C(=O)[O-])N3C(=O)C(NC(=O)/C(=N\OC(C)(C)C(=O)O)c4cnc(N)s4)C3SC2)n1 (stereo not drawn)
0.13 (≈ 0.181 µM) | CC(C)(O/N=C(\C(=O)NC1C(=O)N2C(C(=O)[O-])=C(CSc3nc(N)cc(N)[n+]3-c3ccc(Cl)cc3)CSC12)c1cnc(N)s1)C(=O)O (stereo not drawn)
0.03 (≈ 0.0429 µM) | C[n+]1cc(Cc2ccccc2)c(N)nc1SCC1=C(C(=O)[O-])N2C(=O)C(NC(=O)/C(=N\OC(C)(C)C(=O)O)c3cnc(N)s3)C2SC1 (stereo not drawn)

tested on: Pseudomonas aeruginosa; assay: In vitro minimum inhibitory concentration for Pseudomonas aeruginosa (ATCC 10145) by agar dilution method; assay type: functional; conditions: not given; in short: as §1

MIC [µg/mL] | SMILES
4 (≈ 6.01 µM) | CCCC[n+]1c(N)cc(N)nc1SCC1=C(C(=O)[O-])N2C(=O)C(NC(=O)/C(=N\OC(C)(C)C(=O)O)c3cnc(N)s3)C2SC1 (stereo not drawn)
8 (≈ 11.8 µM) | CN(C)c1cc2n(C)cc[n+]2c(SCC2=C(C(=O)[O-])N3C(=O)C(NC(=O)/C(=N\OC(C)(C)C(=O)O)c4cnc(N)s4)C3SC2)n1 (stereo not drawn)
4 (≈ 5.55 µM) | CC(C)(O/N=C(\C(=O)NC1C(=O)N2C(C(=O)[O-])=C(CSc3nc(N)cc(N)[n+]3-c3ccc(Cl)cc3)CSC12)c1cnc(N)s1)C(=O)O (stereo not drawn)
16 (≈ 22.9 µM) | C[n+]1cc(Cc2ccccc2)c(N)nc1SCC1=C(C(=O)[O-])N2C(=O)C(NC(=O)/C(=N\OC(C)(C)C(=O)O)c3cnc(N)s3)C2SC1 (stereo not drawn)

tested on: Klebsiella aerogenes; assay: In vitro minimum inhibitory concentration for Enterobacter aerogenes (ATCC-29751) by agar dilution method; assay type: functional; conditions: Klebsiella aerogenes; read-out: MIC; in short: as §1

MIC [µg/mL] | SMILES
1 (≈ 1.5 µM) | CCCC[n+]1c(N)cc(N)nc1SCC1=C(C(=O)[O-])N2C(=O)C(NC(=O)/C(=N\OC(C)(C)C(=O)O)c3cnc(N)s3)C2SC1 (stereo not drawn)
4 (≈ 5.92 µM) | CN(C)c1cc2n(C)cc[n+]2c(SCC2=C(C(=O)[O-])N3C(=O)C(NC(=O)/C(=N\OC(C)(C)C(=O)O)c4cnc(N)s4)C3SC2)n1 (stereo not drawn)
1 (≈ 1.39 µM) | CC(C)(O/N=C(\C(=O)NC1C(=O)N2C(C(=O)[O-])=C(CSc3nc(N)cc(N)[n+]3-c3ccc(Cl)cc3)CSC12)c1cnc(N)s1)C(=O)O (stereo not drawn)
1 (≈ 1.43 µM) | C[n+]1cc(Cc2ccccc2)c(N)nc1SCC1=C(C(=O)[O-])N2C(=O)C(NC(=O)/C(=N\OC(C)(C)C(=O)O)c3cnc(N)s3)C2SC1 (stereo not drawn)

tested on: Staphylococcus aureus; assay: In vitro minimum inhibitory concentration for Staphylococcus aureus (ATCC 6538p) by agar dilution method; assay type: functional; conditions: Staphylococcus aureus, ATCC 6538p; read-out: MIC; in short: as §1

MIC [µg/mL] | SMILES
2 (≈ 3 µM) | CCCC[n+]1c(N)cc(N)nc1SCC1=C(C(=O)[O-])N2C(=O)C(NC(=O)/C(=N\OC(C)(C)C(=O)O)c3cnc(N)s3)C2SC1 (stereo not drawn)
2 (≈ 2.96 µM) | CN(C)c1cc2n(C)cc[n+]2c(SCC2=C(C(=O)[O-])N3C(=O)C(NC(=O)/C(=N\OC(C)(C)C(=O)O)c4cnc(N)s4)C3SC2)n1 (stereo not drawn)
4 (≈ 5.55 µM) | CC(C)(O/N=C(\C(=O)NC1C(=O)N2C(C(=O)[O-])=C(CSc3nc(N)cc(N)[n+]3-c3ccc(Cl)cc3)CSC12)c1cnc(N)s1)C(=O)O (stereo not drawn)
8 (≈ 11.4 µM) | C[n+]1cc(Cc2ccccc2)c(N)nc1SCC1=C(C(=O)[O-])N2C(=O)C(NC(=O)/C(=N\OC(C)(C)C(=O)O)c3cnc(N)s3)C2SC1 (stereo not drawn)
